{
  "source": "ChEMBL document CHEMBL1148725",
  "about": "“2,2,2-Trichloro-N-({2-[2-(dimethylamino)ethyl]-1,3-dioxo-2,3-dihydro-1H-benzo[de]isoquinolin- 5-yl}carbamoyl)acetamide (UNBS3157), a novel nonhematotoxic naphthalimide derivative with potent antitumor activity” (J Med Chem, 2007)",
  "data": [
    {"system": "not listed separately", "test": "Antiproliferative activity against Hs683 cells after 72 hrs by MTT assay", "assay_type": "functional, cell-based, Homo sapiens, Hs 683", "details": "Homo sapiens, Hs 683, 72 h", "procedure,_shortened": "(§1)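 Cells cultured with each compound for three days; growth then read by the MTT colorimetric assay and reported as IC50 (µM).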", "units": {"IC50": "µM"}, "values": [
      {"smiles": "CN(C)CCN1C(=O)c2cccc3cc(NC(=S)Nc4ccc(OC(F)(F)F)cc4)cc(c23)C1=O", "IC50": 6.4},
      {"smiles": "CN(C)CCN1C(=O)c2cccc3cc(NC(=O)Nc4ccc(OC(F)(F)F)cc4)cc(c23)C1=O", "IC50": 2.6},
      {"smiles": "CN(C)CCN1C(=O)c2cccc3cc(NCc4cc5c(cc4[N+](=O)[O-])OCO5)cc(c23)C1=O.Cl", "IC50": 7.6},
      {"smiles": "CN(C)CCN1C(=O)c2cccc3cc(NC(=S)Nc4ccc(C#N)cc4)cc(c23)C1=O", "IC50": "> 10"},
      {"smiles": "CN(C)CCN1C(=O)c2cccc3cc(NC(=O)c4ccccc4)cc(c23)C1=O", "IC50": 5.6},
      {"smiles": "CCOC(=O)NC(=O)Nc1cc2c3c(cccc3c1)C(=O)N(CCN(C)C)C2=O", "IC50": 3.6},
      {"smiles": "COc1cc(/C=N\\c2cc3c4c(cccc4c2)C(=O)N(CCN(C)C)C3=O)ccc1O", "IC50": "> 10"},
      {"smiles": "CN(C)CCN1C(=O)c2cccc3cc(NC(=O)NC(=O)CCl)cc(c23)C1=O", "IC50": 3}
    ]},
    {"system": "not listed separately", "test": "Antiproliferative activity against U373MG cells after 72 hrs by MTT assay", "assay_type": "functional, cell-based, Homo sapiens, U-373MG ATCC", "details": "Homo sapiens, U373 MG, 72 h", "procedure,_shortened": "as §1", "units": {"IC50": "µM"}, "values": [
      {"smiles": "CN(C)CCN1C(=O)c2cccc3cc(NC(=S)Nc4ccc(OC(F)(F)F)cc4)cc(c23)C1=O", "IC50": 3.6},
      {"smiles": "CN(C)CCN1C(=O)c2cccc3cc(NC(=O)Nc4ccc(OC(F)(F)F)cc4)cc(c23)C1=O", "IC50": 3.1},
      {"smiles": "CN(C)CCN1C(=O)c2cccc3cc(NCc4cc5c(cc4[N+](=O)[O-])OCO5)cc(c23)C1=O.Cl", "IC50": "> 10"},
      {"smiles": "CN(C)CCN1C(=O)c2cccc3cc(NC(=S)Nc4ccc(C#N)cc4)cc(c23)C1=O", "IC50": 9.4},
      {"smiles": "CN(C)CCN1C(=O)c2cccc3cc(NC(=O)c4ccccc4)cc(c23)C1=O", "IC50": 6},
      {"smiles": "CCOC(=O)NC(=O)Nc1cc2c3c(cccc3c1)C(=O)N(CCN(C)C)C2=O", "IC50": 4.1},
      {"smiles": "COc1cc(/C=N\\c2cc3c4c(cccc4c2)C(=O)N(CCN(C)C)C3=O)ccc1O", "IC50": "> 10"},
      {"smiles": "CN(C)CCN1C(=O)c2cccc3cc(NC(=O)NC(=O)CCl)cc(c23)C1=O", "IC50": 3.3}
    ]},
    {"system": "HCT-15", "test": "Antiproliferative activity against HCT15 cells after 72 hrs by MTT assay", "assay_type": "functional, cell-based, Homo sapiens", "details": "Homo sapiens, HCT-15, 72 h", "procedure,_shortened": "as §1", "units": {"IC50": "µM"}, "values": [
      {"smiles": "CN(C)CCN1C(=O)c2cccc3cc(NC(=S)Nc4ccc(OC(F)(F)F)cc4)cc(c23)C1=O", "IC50": 5.9},
      {"smiles": "CN(C)CCN1C(=O)c2cccc3cc(NC(=O)Nc4ccc(OC(F)(F)F)cc4)cc(c23)C1=O", "IC50": 5.8},
      {"smiles": "CN(C)CCN1C(=O)c2cccc3cc(NCc4cc5c(cc4[N+](=O)[O-])OCO5)cc(c23)C1=O.Cl", "IC50": 8},
      {"smiles": "CN(C)CCN1C(=O)c2cccc3cc(NC(=S)Nc4ccc(C#N)cc4)cc(c23)C1=O", "IC50": "> 10"},
      {"smiles": "CN(C)CCN1C(=O)c2cccc3cc(NC(=O)c4ccccc4)cc(c23)C1=O", "IC50": 8.4},
      {"smiles": "CCOC(=O)NC(=O)Nc1cc2c3c(cccc3c1)C(=O)N(CCN(C)C)C2=O", "IC50": 4.4},
      {"smiles": "COc1cc(/C=N\\c2cc3c4c(cccc4c2)C(=O)N(CCN(C)C)C3=O)ccc1O", "IC50": "> 10"},
      {"smiles": "CN(C)CCN1C(=O)c2cccc3cc(NC(=O)NC(=O)CCl)cc(c23)C1=O", "IC50": 4.5}
    ]},
    {"system": "LoVo", "test": "Antiproliferative activity against LoVo cells after 72 hrs by MTT assay", "assay_type": "functional, cell-based, Homo sapiens", "details": "Homo sapiens, LoVo, 72 h", "procedure,_shortened": "as §1", "units": {"IC50": "µM"}, "values": [
      {"smiles": "CN(C)CCN1C(=O)c2cccc3cc(NC(=S)Nc4ccc(OC(F)(F)F)cc4)cc(c23)C1=O", "IC50": 4},
      {"smiles": "CN(C)CCN1C(=O)c2cccc3cc(NC(=O)Nc4ccc(OC(F)(F)F)cc4)cc(c23)C1=O", "IC50": 3.2},
      {"smiles": "CN(C)CCN1C(=O)c2cccc3cc(NCc4cc5c(cc4[N+](=O)[O-])OCO5)cc(c23)C1=O.Cl", "IC50": 5},
      {"smiles": "CN(C)CCN1C(=O)c2cccc3cc(NC(=S)Nc4ccc(C#N)cc4)cc(c23)C1=O", "IC50": "> 10"},
      {"smiles": "CN(C)CCN1C(=O)c2cccc3cc(NC(=O)c4ccccc4)cc(c23)C1=O", "IC50": 3.7},
      {"smiles": "CCOC(=O)NC(=O)Nc1cc2c3c(cccc3c1)C(=O)N(CCN(C)C)C2=O", "IC50": 7.7},
      {"smiles": "COc1cc(/C=N\\c2cc3c4c(cccc4c2)C(=O)N(CCN(C)C)C3=O)ccc1O", "IC50": "> 10"},
      {"smiles": "CN(C)CCN1C(=O)c2cccc3cc(NC(=O)NC(=O)CCl)cc(c23)C1=O", "IC50": 2.9}
    ]},
    {"system": "A549", "test": "Antiproliferative activity against A549 cells after 72 hrs by MTT assay", "assay_type": "functional, cell-based, Homo sapiens", "details": "Homo sapiens, A549, 72 h", "procedure,_shortened": "as §1", "units": {"IC50": "µM"}, "values": [
      {"smiles": "CN(C)CCN1C(=O)c2cccc3cc(NC(=S)Nc4ccc(OC(F)(F)F)cc4)cc(c23)C1=O", "IC50": 4.3},
      {"smiles": "CN(C)CCN1C(=O)c2cccc3cc(NC(=O)Nc4ccc(OC(F)(F)F)cc4)cc(c23)C1=O", "IC50": 3.1},
      {"smiles": "CN(C)CCN1C(=O)c2cccc3cc(NCc4cc5c(cc4[N+](=O)[O-])OCO5)cc(c23)C1=O.Cl", "IC50": "> 10"},
      {"smiles": "CN(C)CCN1C(=O)c2cccc3cc(NC(=S)Nc4ccc(C#N)cc4)cc(c23)C1=O", "IC50": "> 10"},
      {"smiles": "CN(C)CCN1C(=O)c2cccc3cc(NC(=O)c4ccccc4)cc(c23)C1=O", "IC50": 8.5},
      {"smiles": "CCOC(=O)NC(=O)Nc1cc2c3c(cccc3c1)C(=O)N(CCN(C)C)C2=O", "IC50": 4.9},
      {"smiles": "COc1cc(/C=N\\c2cc3c4c(cccc4c2)C(=O)N(CCN(C)C)C3=O)ccc1O", "IC50": "> 10"},
      {"smiles": "CN(C)CCN1C(=O)c2cccc3cc(NC(=O)NC(=O)CCl)cc(c23)C1=O", "IC50": 4.1}
    ]},
    {"system": "MCF7", "test": "Antiproliferative activity against MCF7 cells after 72 hrs by MTT assay", "assay_type": "functional, cell-based, Homo sapiens", "details": "Homo sapiens, MCF7, 72 h", "procedure,_shortened": "as §1", "units": {"IC50": "µM"}, "values": [
      {"smiles": "CN(C)CCN1C(=O)c2cccc3cc(NC(=S)Nc4ccc(OC(F)(F)F)cc4)cc(c23)C1=O", "IC50": 4.8},
      {"smiles": "CN(C)CCN1C(=O)c2cccc3cc(NC(=O)Nc4ccc(OC(F)(F)F)cc4)cc(c23)C1=O", "IC50": 6.5},
      {"smiles": "CN(C)CCN1C(=O)c2cccc3cc(NCc4cc5c(cc4[N+](=O)[O-])OCO5)cc(c23)C1=O.Cl", "IC50": "> 10"},
      {"smiles": "CN(C)CCN1C(=O)c2cccc3cc(NC(=S)Nc4ccc(C#N)cc4)cc(c23)C1=O", "IC50": "> 10"},
      {"smiles": "CN(C)CCN1C(=O)c2cccc3cc(NC(=O)c4ccccc4)cc(c23)C1=O", "IC50": "> 10"},
      {"smiles": "CCOC(=O)NC(=O)Nc1cc2c3c(cccc3c1)C(=O)N(CCN(C)C)C2=O", "IC50": 6.3},
      {"smiles": "COc1cc(/C=N\\c2cc3c4c(cccc4c2)C(=O)N(CCN(C)C)C3=O)ccc1O", "IC50": "> 10"},
      {"smiles": "CN(C)CCN1C(=O)c2cccc3cc(NC(=O)NC(=O)CCl)cc(c23)C1=O", "IC50": 4.9}
    ]},
    {"system": "not listed separately", "test": "Toxicity in ip dosed B6D2F1 mouse", "assay_type": "organism-based", "details": "in vivo", "procedure,_shortened": "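Acute MTD was set by a single i.p. dose to groups of three healthy female B6D2F1 mice, at 2.5, 5, 10, 20, 40, 80 and 160 mg/kg. The MTD is the dose just below the lowest dose that killed at least one mouse.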", "units": {"MTD": "mg/kg"}, "values": [
      {"smiles": "CN(C)CCN1C(=O)c2cccc3cc(NC(=S)Nc4ccc(OC(F)(F)F)cc4)cc(c23)C1=O", "MTD": 40},
      {"smiles": "CN(C)CCN1C(=O)c2cccc3cc(NC(=O)Nc4ccc(OC(F)(F)F)cc4)cc(c23)C1=O", "MTD": "> 80"},
      {"smiles": "CN(C)CCN1C(=O)c2cccc3cc(NCc4cc5c(cc4[N+](=O)[O-])OCO5)cc(c23)C1=O.Cl", "MTD": "> 80"},
      {"smiles": "CN(C)CCN1C(=O)c2cccc3cc(NC(=S)Nc4ccc(C#N)cc4)cc(c23)C1=O", "MTD": "> 80"},
      {"smiles": "CN(C)CCN1C(=O)c2cccc3cc(NC(=O)c4ccccc4)cc(c23)C1=O", "MTD": 40},
      {"smiles": "CCOC(=O)NC(=O)Nc1cc2c3c(cccc3c1)C(=O)N(CCN(C)C)C2=O", "MTD": 80},
      {"smiles": "COc1cc(/C=N\\c2cc3c4c(cccc4c2)C(=O)N(CCN(C)C)C3=O)ccc1O", "MTD": "> 80"},
      {"smiles": "CN(C)CCN1C(=O)c2cccc3cc(NC(=O)NC(=O)CCl)cc(c23)C1=O", "MTD": 20}
    ]},
    {"system": "L1210", "test": "Antitumor activity in L1210 cells xenografted B6D2F1 mouse at 20 mg/kg, ip relative to control", "assay_type": "functional", "details": "route intraperitoneal", "procedure,_shortened": "(§2)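 Mice grafted with L1210 leukaemia cells on day 0, then dosed i.p. four times weekly on days 1-4 and 8-11. Five mice per group. Outcome is %T/C, the median survival of treated over control. Kruskal-Wallis test followed by Dunn comparisons against control.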", "units": {"Activity": "%"}, "values": [
      {"smiles": "CN(C)CCN1C(=O)c2cccc3cc(NC(=O)c4ccccc4)cc(c23)C1=O", "Activity": 167},
      {"smiles": "CN(C)CCN1C(=O)c2cccc3cc(NC(=O)NC(=O)CCl)cc(c23)C1=O", "Activity": 147}
    ]},
    {"system": "L1210", "test": "Antitumor activity in L1210 cells xenografted B6D2F1 mouse at 40 mg/kg, ip relative to control", "assay_type": "functional", "details": "route intraperitoneal", "procedure,_shortened": "as §2", "units": {"Activity": "%"}, "values": [
      {"smiles": "CCOC(=O)NC(=O)Nc1cc2c3c(cccc3c1)C(=O)N(CCN(C)C)C2=O", "Activity": 207}
    ]},
    {"system": "L1210", "test": "Antitumor activity in L1210 cells xenografted B6D2F1 mouse at 80 mg/kg, ip relative to control", "assay_type": "functional", "details": "route intraperitoneal", "procedure,_shortened": "as §2", "units": {"Activity": "%"}, "values": [
      {"smiles": "CN(C)CCN1C(=O)c2cccc3cc(NC(=S)Nc4ccc(OC(F)(F)F)cc4)cc(c23)C1=O", "Activity": 171},
      {"smiles": "CN(C)CCN1C(=O)c2cccc3cc(NC(=O)Nc4ccc(OC(F)(F)F)cc4)cc(c23)C1=O", "Activity": 194},
      {"smiles": "CN(C)CCN1C(=O)c2cccc3cc(NCc4cc5c(cc4[N+](=O)[O-])OCO5)cc(c23)C1=O.Cl", "Activity": 150},
      {"smiles": "COc1cc(/C=N\\c2cc3c4c(cccc4c2)C(=O)N(CCN(C)C)C3=O)ccc1O", "Activity": 164}
    ]}
  ]
}
